Measured values taken from ChEMBL document CHEMBL1142894, “Preparation of 5-aryl-3-alkylthio-l,2,4-triazoles and corresponding sulfones with antiinflammatory-analgesic activity” (Bioorg Med Chem, 2007).
The source made the active and inactive calls. No cut-off for these calls is given here.

Legend:
Mus musculus [1] = test: Inhibition of carrageenan-induced paw edema in Swiss albino mouse at 200 mg/kg, po after 180 mins relative to control; assay type: functional; conditions: 3 h
In short: (§1)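 Oral dosing in 0.5% CMC; vehicle to controls. Then carrageenan (0.5 mg/25 ll, freshly suspended in 154 mM saline) injected into the right hind paw subplantar tissue; saline into the left paw. Right-left footpad thickness difference measured by dial gauge calliper every 90 min over 6 h. Inhibition % is relative to vehicle control. n = 6; mean ± SEM.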

Mus musculus [2] = test: Antiinflammatory activity against carrageenan-induced paw edema in Swiss albino mouse assessed as swelling thickness at 100 mg/kg, po after 90 mins; assay type: functional; in short: as §1
Mus musculus [3] = test: Inhibition of carrageenan-induced paw edema in Swiss albino mouse at 200 mg/kg, po after 360 mins relative to control; assay type: functional; conditions: 6 h; in short: as §1
Mus musculus [4] = test: Inhibition of carrageenan-induced paw edema in Swiss albino mouse at 100 mg/kg, po after 360 mins relative to control; assay type: functional; conditions: 6 h; in short: as §1
Mus musculus [5] = test: Inhibition of carrageenan-induced paw edema in Swiss albino mouse at 200 mg/kg, po after 270 mins relative to control; assay type: functional; conditions: 4.5 h; in short: as §1
Mus musculus [6] = test: Inhibition of carrageenan-induced paw edema in Swiss albino mouse at 100 mg/kg, po after 90 mins relative to control; assay type: functional; conditions: 1.5 h; in short: as §1
Mus musculus [7] = test: Antiinflammatory activity against carrageenan-induced paw edema in Swiss albino mouse assessed as swelling thickness at 200 mg/kg, po after 270 mins; assay type: functional; in short: as §1
Mus musculus [8] = test: Inhibition of carrageenan-induced paw edema in Swiss albino mouse at 25 mg/kg, po after 90 mins relative to control; assay type: functional; conditions: 1.5 h; in short: as §1
Mus musculus [9] = test: Inhibition of carrageenan-induced paw edema in Swiss albino mouse at 50 mg/kg, po after 180 mins relative to control; assay type: functional; conditions: 3 h; in short: as §1
Mus musculus [10] = test: Acute toxicity in Swiss albino mouse assessed as lethal effect at 50 mg/kg/day, po after 72 hrs; assay type: organism-based; design: route oral; conditions: in vivo
In short: (§2)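 Oral single dose suspended in 0.5% carboxymethylcellulose, given after a 24 h fast; food and water returned 1 h after dosing. Vehicle-only controls. Mice observed at 1 h, then once daily for 72 h, for toxic signs and mortality.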

Mus musculus [11] = test: Inhibition of carrageenan-induced paw edema in Swiss albino mouse at 25 mg/kg, po after 180 mins relative to control; assay type: functional; conditions: 3 h; in short: as §1
Mus musculus [12] = test: Acute toxicity in Swiss albino mouse assessed as lethal effect at 100 mg/kg/day, po after 72 hrs; assay type: organism-based; design: route oral; conditions: in vivo; in short: as §2
Mus musculus [13] = test: Acute toxicity in Swiss albino mouse assessed as lethal effect at 200 mg/kg/day, po after 72 hrs; assay type: organism-based; design: route oral; conditions: in vivo; in short: as §2
Mus musculus [14] = test: Antiinflammatory activity against carrageenan-induced paw edema in Swiss albino mouse assessed as swelling thickness at 100 mg/kg, po after 360 mins; assay type: functional; in short: as §1
Mus musculus [15] = test: Antiinflammatory activity against carrageenan-induced paw edema in Swiss albino mouse assessed as swelling thickness at 50 mg/kg, po after 360 mins; assay type: functional; in short: as §1
Mus musculus [16] = test: Antiinflammatory activity against carrageenan-induced paw edema in Swiss albino mouse assessed as swelling thickness at 25 mg/kg, po after 360 mins; assay type: functional; in short: as §1
Mus musculus [17] = test: Acute toxicity in Swiss albino mouse assessed as lethal effect at 25 mg/kg/day, po after 72 hrs; assay type: organism-based; design: route oral; conditions: in vivo; in short: as §2
Mus musculus [18] = test: Inhibition of carrageenan-induced paw edema in Swiss albino mouse at 100 mg/kg, po after 270 mins relative to control; assay type: functional; conditions: 4.5 h; in short: as §1
Mus musculus [19] = test: Analgesic activity against p-benzoquinone-induced abdominal constriction in Swiss albino mouse assessed as number of writhings at 100 mg/kg, po; assay type: functional, Abdomen
In short: (§3)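 Test samples given orally in 0.5% CMC; vehicle to controls. 60 min later, 2.5% (v/v) p-benzoquinone in distilled water, 0.1 ml/10 g, given i.p. Mice housed singly; writhes counted for 15 min starting 5 min after injection. Activity is % change from vehicle controls. n = 6; mean ± SEM.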

Mus musculus [20] = test: Inhibition of carrageenan-induced paw edema in Swiss albino mouse at 25 mg/kg, po after 360 mins relative to control; assay type: functional; conditions: 6 h; in short: as §1
Mus musculus [21] = test: Inhibition of carrageenan-induced paw edema in Swiss albino mouse at 25 mg/kg, po after 270 mins relative to control; assay type: functional; conditions: 4.5 h; in short: as §1
Mus musculus [22] = test: Analgesic activity against p-benzoquinone-induced abdominal constriction in Swiss albino mouse assessed as number of writhings at 50 mg/kg, po; assay type: functional, Abdomen; in short: as §3
Mus musculus [23] = test: Analgesic activity against p-benzoquinone-induced abdominal constriction in Swiss albino mouse assessed as number of writhings at 25 mg/kg, po; assay type: functional, Abdomen; in short: as §3
Mus musculus [24] = test: Gastric-ulcerogenic effect in Swiss albino mouse assessed as lesions at 50 mg/kg, po; assay type: functional, organism-based; design: dose 50 mg/kg
In short: (§4)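 Mice killed under deep ether anesthesia 3 h after the writhing test; the oral dose in 0.5% CMC was the one used in that test. Stomachs removed, opened along the great curvature and examined under a dissecting microscope for lesions or bleeding. Reported as ratio of ulceration; n = 6.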

Mus musculus [25] = test: Inhibition of carrageenan-induced paw edema in Swiss albino mouse at 50 mg/kg, po after 270 mins relative to control; assay type: functional; conditions: 4.5 h
In short: (§5)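 Mice, n = 6 per group. Test agent given orally as a suspension in 0.5% sodium CMC in distilled water; controls received vehicle only. Afterwards, 0.5 mg/25 ll carrageenan in saline (154 mM NaCl) injected subplantar into the right hind paw, saline into the left. Right-minus-left footpad thickness measured by dial gauge caliper every 90 min for 6 h. Inhibition is relative to vehicle-control group means.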

Mus musculus [26] = test: Inhibition of p-benzoquinone-induced writhing in Swiss albino mouse at 200 mg/kg, po relative to control; assay type: functional
In short: (§6)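 Mice, n = 6 per group, dosed orally with a suspension in 0.5% sodium CMC. 60 min later, 0.1 ml/10 g of 2.5% […] p-benzoquinone in distilled water given ip. Abdominal writhes counted per animal for 15 min, starting 5 min after injection. Expressed as % change in mean writhing count versus vehicle controls.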

Mus musculus [27] = test: Analgesic activity against p-benzoquinone-induced abdominal constriction in Swiss albino mouse assessed as number of writhings at 200 mg/kg, po; assay type: functional, Abdomen; in short: as §3
Mus musculus [28] = test: Inhibition of carrageenan-induced paw edema in Swiss albino mouse at 50 mg/kg, po after 90 mins relative to control; assay type: functional; conditions: 1.5 h; in short: as §5
Mus musculus [29] = test: Antiinflammatory activity against carrageenan-induced paw edema in Swiss albino mouse assessed as swelling thickness at 25 mg/kg, po after 270 mins; assay type: functional; in short: as §1
Mus musculus [30] = test: Inhibition of p-benzoquinone-induced writhing in Swiss albino mouse at 100 mg/kg, po relative to control; assay type: functional; in short: as §6
Mus musculus [31] = test: Inhibition of p-benzoquinone-induced writhing in Swiss albino mouse at 50 mg/kg, po relative to control; assay type: functional; in short: as §6
Mus musculus [32] = test: Antiinflammatory activity against carrageenan-induced paw edema in Swiss albino mouse assessed as swelling thickness at 25 mg/kg, po after 180 mins; assay type: functional; in short: as §1
Mus musculus [33] = test: Antiinflammatory activity against carrageenan-induced paw edema in Swiss albino mouse assessed as swelling thickness at 50 mg/kg, po after 180 mins; assay type: functional; in short: as §1
Mus musculus [34] = test: Gastric-ulcerogenic effect in Swiss albino mouse assessed as lesions at 25 mg/kg, po; assay type: functional, organism-based; design: dose 25 mg/kg; in short: as §4
Mus musculus [35] = test: Inhibition of p-benzoquinone-induced writhing in Swiss albino mouse at 25 mg/kg, po relative to control; assay type: functional; in short: as §6
Mus musculus [36] = test: Antiinflammatory activity against carrageenan-induced paw edema in Swiss albino mouse assessed as swelling thickness at 50 mg/kg, po after 270 mins; assay type: functional; in short: as §1
Mus musculus [37] = test: Inhibition of carrageenan-induced paw edema in Swiss albino mouse at 100 mg/kg, po after 180 mins relative to control; assay type: functional; conditions: 3 h; in short: as §1
Mus musculus [38] = test: Inhibition of carrageenan-induced paw edema in Swiss albino mouse at 200 mg/kg, po after 90 mins relative to control; assay type: functional; conditions: 1.5 h; in short: as §1
Mus musculus [39] = test: Antiinflammatory activity against carrageenan-induced paw edema in Swiss albino mouse assessed as swelling thickness at 100 mg/kg, po after 270 mins; assay type: functional; in short: as §1
Mus musculus [40] = test: Antiinflammatory activity against carrageenan-induced paw edema in Swiss albino mouse assessed as swelling thickness at 200 mg/kg, po after 180 mins; assay type: functional; in short: as §1
Mus musculus [41] = test: Antiinflammatory activity against carrageenan-induced paw edema in Swiss albino mouse assessed as swelling thickness at 50 mg/kg, po after 90 mins; assay type: functional; in short: as §1
Mus musculus [42] = test: Antiinflammatory activity against carrageenan-induced paw edema in Swiss albino mouse assessed as swelling thickness at 200 mg/kg, po after 360 mins; assay type: functional; in short: as §1
Mus musculus [43] = test: Inhibition of carrageenan-induced paw edema in Swiss albino mouse at 50 mg/kg, po after 360 mins relative to control; assay type: functional; conditions: 6 h; in short: as §5
Mus musculus [44] = test: Antiinflammatory activity against carrageenan-induced paw edema in Swiss albino mouse assessed as swelling thickness at 25 mg/kg, po after 90 mins; assay type: functional; in short: as §1
Mus musculus [45] = test: Antiinflammatory activity against carrageenan-induced paw edema in Swiss albino mouse assessed as swelling thickness at 100 mg/kg, po after 180 mins; assay type: functional; in short: as §1
Mus musculus [46] = test: Antiinflammatory activity against carrageenan-induced paw edema in Swiss albino mouse assessed as swelling thickness at 200 mg/kg, po after 90 mins; assay type: functional; in short: as §1

Compound: CS(=O)(=O)c1nc(-c2ccccc2Cl)n[nH]1
- inhibition in vivo at 200 mg/kg (Mus musculus [1]): 8.1%
- Activity (Mus musculus [2]): 35 10^-2mm
- inhibition in vivo at 200 mg/kg (Mus musculus [3]): 9.6%
- inhibition in vivo at 100 mg/kg (Mus musculus [4]): 35.3%
- inhibition in vivo at 200 mg/kg (Mus musculus [5]): 7.7%
- inhibition in vivo at 100 mg/kg (Mus musculus [6]): 21.9%
- Activity (Mus musculus [7]): 59.8 10^-2mm
- inhibition in vivo at 25 mg/kg (Mus musculus [8]): 7.7%
- inhibition in vivo at 50 mg/kg (Mus musculus [9]): 30.6%
- Activity (Mus musculus [10]): Non-toxic
- inhibition in vivo at 25 mg/kg (Mus musculus [11]): 4.2%
- Activity (Mus musculus [12]): Non-toxic
- Activity (Mus musculus [13]): Non-toxic
- Activity (Mus musculus [14]): 44.5 10^-2mm
- Activity (Mus musculus [15]): 45.5 10^-2mm
- Activity (Mus musculus [16]): 67.1 10^-2mm
- Activity (Mus musculus [17]): Non-toxic
- inhibition in vivo at 100 mg/kg (Mus musculus [18]): 29.8%
- Activity (Mus musculus [19]): 32.2
- inhibition in vivo at 25 mg/kg (Mus musculus [20]): 6.8%
- inhibition in vivo at 25 mg/kg (Mus musculus [21]): 7.1%
- Activity (Mus musculus [22]): 30.4
- Activity (Mus musculus [23]): 40.1
- Activity (Mus musculus [24]): Active
- inhibition in vivo at 50 mg/kg (Mus musculus [25]): 33.5%
- inhibition in vivo at 200 mg/kg (Mus musculus [26]): 11.9%
- Activity (Mus musculus [27]): 45.3
- inhibition in vivo at 50 mg/kg (Mus musculus [28]): 26.5%
- Activity (Mus musculus [29]): 60.2 10^-2mm
- inhibition in vivo at 100 mg/kg (Mus musculus [30]): 31.9%
- inhibition in vivo at 50 mg/kg (Mus musculus [31]): 40.9%
- Activity (Mus musculus [32]): 56.9 10^-2mm
- Activity (Mus musculus [33]): 41.2 10^-2mm
- Activity (Mus musculus [34]): Active
- inhibition in vivo at 25 mg/kg (Mus musculus [35]): 21.9%
- Activity (Mus musculus [36]): 43.1 10^-2mm
- inhibition in vivo at 100 mg/kg (Mus musculus [37]): 24.3%
- inhibition in vivo at 200 mg/kg (Mus musculus [38]): 6.4%
- Activity (Mus musculus [39]): 41.3 10^-2mm
- Activity (Mus musculus [40]): 54.6 10^-2mm
- Activity (Mus musculus [41]): 39.1 10^-2mm
- Activity (Mus musculus [42]): 65.1 10^-2mm
- inhibition in vivo at 50 mg/kg (Mus musculus [43]): 36.8%
- Activity (Mus musculus [44]): 49.1 10^-2mm
- Activity (Mus musculus [45]): 39 10^-2mm
- Activity (Mus musculus [46]): 49.8 10^-2mm
